# The list is not random: actives were taken first. Their share in the collection is about 0.74%.
# ASAP1 GAP inh = ASAP1 ArfGAP inhibition. ASAP1-stimulated ARF1 GTP hydrolysis, GDP FP detection. inhibition, % at 16.5 µM. 360,000 tested, 0.19% active; in the data active = inhibition above about 25%;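 note: 0% = vehicle with enzyme and substrate and 100% = no enzyme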
# Tn6 DDE FP = disrupts Tn6 cyclic peptide binding to fibrin D-Dimer-E complex. P02675. Fibrin DD(E) TRITC-Tn6 fluorescence polarization displacement. inhibition, % at 8.3 µM. 370,000 tested, 0.21% active. AID 720509;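 active = inhibition above a per-campaign cutoff: mean of compounds within control limits plus 3 SD, cut at about 15% in these data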;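 note: 0% = median of all compound wells on the plate and 100% = blocking peptide control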
# Target sequence (P02675 whole entry, looked up): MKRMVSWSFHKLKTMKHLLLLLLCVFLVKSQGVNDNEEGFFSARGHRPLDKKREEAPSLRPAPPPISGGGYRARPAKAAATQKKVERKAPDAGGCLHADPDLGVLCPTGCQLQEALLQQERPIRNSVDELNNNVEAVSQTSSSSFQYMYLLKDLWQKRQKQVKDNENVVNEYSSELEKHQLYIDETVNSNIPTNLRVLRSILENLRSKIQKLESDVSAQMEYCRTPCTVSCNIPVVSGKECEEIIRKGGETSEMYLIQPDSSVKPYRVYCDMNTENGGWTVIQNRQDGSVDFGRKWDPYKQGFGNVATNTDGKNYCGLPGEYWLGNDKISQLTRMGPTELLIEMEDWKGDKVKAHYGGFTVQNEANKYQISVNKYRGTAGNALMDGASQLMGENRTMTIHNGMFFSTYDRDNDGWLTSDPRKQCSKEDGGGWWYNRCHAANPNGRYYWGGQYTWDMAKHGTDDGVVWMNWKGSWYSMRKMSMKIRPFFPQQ
# ARFGAP1 inh = inhibits rat ARF GTPase activating protein 1 | Q62848 | Arfgap1-stimulated ARF1 GTP hydrolysis, GDP FP detection | inhibition, % at 16.5 µM | 360,000 tested, 0.26% active;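 active = inhibition above a per-plate limit, mean inhibition of low control wells plus 3 SD, cut at about 25% in these data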;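 note: 0% = DMSO wells with enzyme and 100% = wells lacking Arfgap1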
# Target sequence (Q62848 1-136 limits assumed): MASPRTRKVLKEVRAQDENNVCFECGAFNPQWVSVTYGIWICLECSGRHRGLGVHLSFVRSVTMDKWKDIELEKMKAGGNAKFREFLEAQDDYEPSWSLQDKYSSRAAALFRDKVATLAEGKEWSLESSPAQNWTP
#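 System: truncated rat Arfgap1 GAP domain / Medium: HEPES-based buffer, pH 7.5 / Also added: N-terminally truncated human ARF1-GTP substrate / Incubation: enzyme reaction 120 min at 25 °C after 20 min preincubation / Measured by: FP of antibody-bound GDP Alexa 633 tracer, ex 620/em 688 nm / Replicates: singlicate, each compound tested once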
# DDE Tn7 FP inh = disrupts Tn7 cyclic peptide binding to fibrin D-Dimer-E complex; P02675; inhibition, % at 8.3 µM; FP displacement of FITC-Tn7 peptide from fibrin DD(E); 0% = median of compound wells per plate; 370,000 tested, 0.13% active;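 active = inhibition above the mean of compounds falling within the control limits plus 3 SD of them, cut at about 14% in these data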;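 note: 0% = plate median of compound wells and 100% = 10 µM Aha-Tn7 peptide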
#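 Test system: human clot-derived fibrin DD(E) complex / Quantity: 2 µM final DD(E) protein / Incubation: 10 min plus 3 h, room temperature / Measured by: fluorescence polarization / Benchmarks: high control of 10 µM Aha-Tn7 peptide / Replicates: singlicate testing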
# DDE Tn7 confirm = confirmation of inhibitors of Tn7 binding to human fibrin DD(E); shares compounds with DDE Tn7 FP inh; FP displacement of TRITC-Tn7 peptide from DD(E); 0% set at plate's compound-well median; inhibition, % at 8.3 µM; 460 tested, 5% active;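 active = inhibition above the campaign cutoff, the mean of compounds within control limits plus 3 SD, cut at about 14% in these data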;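 note: 100% = median FP of high control wells holding Aha-Tn7 inhibitor peptide; displacers lower polarization since freed probe rises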
# DDE Tn7 FP ctr = counter-screen for inhibitors of Tn7 peptide binding to fibrin DD(E); shares compounds with DDE Tn7 FP inh; TRITC-Tn7 probe displacement, fluorescence polarization; inhibition, % at 8.3 µM; 460 tested, 3% active; AID 720633;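 active = inhibition above the cutoff, the mean of compounds lying between the control bounds plus 3 SD of those compounds, cut at about 17% in these data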;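 note: 0% = median of compound sample wells and 100% = excess unlabeled Aha-Tn7 peptide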
# Starred values were filed as active, the others as inactive; / = no result given.
SMILES,ASAP1 GAP inh,Tn6 DDE FP,ARFGAP1 inh,DDE Tn7 FP inh,DDE Tn7 confirm,DDE Tn7 FP ctr
CCN(CC(=O)Nc1ccc(NC(C)=O)cc1)C(=O)c1cc([N+](=O)[O-])ccc1Sc1ccc(Cl)cc1,4,-12,-17,-3,/,/
O=C(Cn1nc(-c2ccccc2)ccc1=O)Nc1ccc(-n2cnnn2)cc1,2,4,23,3,/,/
C=C1[C@H](C)CN(S(=O)C(C)(C)C)[C@H]1CCO (some centres undefined),12,-1,9,-2,/,/
CNC(=O)Cn1ncc2c(C)n(Cc3ccc(C)cc3)c(C)c2c1=O,-8,-1,2,14*,-2,0
O=c1[nH]c(-[n+]2ccc3ccccc3c2)c(/C=N/N=C(\[O-])c2ccccc2)s1,4,-8,3,17*,-1,-16
Cc1ccc2c(c1)[C@H]1[C@H](CO2)[C@H](c2ccccc2)[C@]2(C)C(=O)N(Cc3ccc(F)cc3)CC(=O)N12,9,-6,-7,27*,14*,11
COc1ccc(NC(=O)C[C@H]2C(=O)N(c3ccc(Br)cc3)C[C@@H]2c2ccc(OC)cc2)cc1,0,9,0,14*,5,0
COc1ccc(Cc2c(C3CCCCC3)nc3ccc(C)cn23)c(C)c1,1,0,-8,2,/,/
CC1CC(C)CN(C(=O)COC(=O)c2cc3ccccc3oc2=O)C1 (centres undefined),-2,-1,1,0,/,/
C[C@@H]1ON(C)[C@H]2C[C@H]3c4cc(-c5cccc(Cl)c5)ccc4CCN3C[C@@H]12,11,-2,10,2,/,/
CCN(CC)S(=O)(=O)c1ccc(N2CCOCC2)c(NC(=O)COc2ccccc2C)c1,2,-5,8,4,/,/
COc1ccccc1-c1cc(N)n(S(=O)(=O)c2ccc(F)c(C)c2)n1,-17,6,-11,14*,-2,-8
CN(C)S(=O)(=O)c1cccc(NC(=O)C2CCN(S(=O)(=O)c3cccs3)CC2)c1,-8,-4,2,14*,-6,-7
COCCNC(=O)c1ccc(CSc2nc3ccccc3s2)cc1,-20,-2,0,1,/,/
O=c1[nH]c(-[n+]2ccccc2)c(/C=N/NC([S-])=Nc2ccccc2)s1,5,-2,10,15*,10,6
COc1ccc(NC(=O)C(c2cc3c(cc2[N+](=O)[O-])OCO3)N(C)c2ccccc2)cc1 (centres undefined),-8,2,-7,15*,-5,-5
CCC(CC)C(=O)c1c[nH]c(C(=O)NCc2ccccc2)c1,5,-1,9,14*,0,-2
CC(C)CCN1C(=O)c2cccc3c(N)ccc(c23)C1=O,13,8,13,49*,8,-1
CN(C(=O)c1cccc(NC(=O)Cc2cccc(NC(=O)C3CCN(C(=O)C4CCCCC4)CC3)c2)c1)C1CC1,1,-4,2,15*,4,-5
O=[N+]([O-])c1cccc(S(=O)(=O)N2CN(c3ccc(Br)cc3)c3nc4ccccc4nc32)c1,-7,-6,-3,17*,8,1
O=S1(=O)N[C@@H](Cc2ccccc2)COc2cc(N3CCOCC3)ccc21,2,11,-7,9,/,/
COC(=O)C1=C(C)N(C)C(=NCc2cccc(C(F)(F)F)c2)NC1c1ccc(Cl)cc1 (centres undefined),5,0,0,4,/,/
COc1ccc(/C=N/c2c(-c3ccco3)nc3ccccn23)cc1OC,17,-5,-6,15*,8,3
CCOC(=O)[C@@H]1CSCCS(=O)(=O)N1C(=O)[C@H](C)NC(=O)OC(C)(C)C,-2,-1,3,6,/,/
CC1CN(C(=O)c2ccccc2)OC(c2ccc3c(c2)OCO3)O1 (centres undefined),-3,6,-3,15*,-3,-1
SMILES,ASAP1 GAP inh,Tn6 DDE FP,ARFGAP1 inh,DDE Tn7 FP inh,DDE Tn7 confirm,DDE Tn7 FP ctr
COc1ccc(Sc2cccc(Cl)c2)c(C(=O)O)c1,-5,2,5,-1,/,/
Cc1ccc(C(=O)NC(=S)Nc2ccc(CN3CCOCC3)cc2)cc1,6,7,4,0,/,/
O=C(N[C@@H](Cc1cccnc1)C(=O)N1CCC[C@H]1C(=O)NCCc1ccccc1Cl)C1CCCC1,0,15,1,-8,/,/
O=C(CSc1nc2ccc(Nc3nc(N4CCOCC4)nc(N4CCOCC4)n3)cc2s1)Nc1ccccc1F,-2,9,8,16*,5,-10
C=C1C(=O)[C@]23C[C@H]1CCC2[C@@]1(C)C(C[C@@H]3O)[C@](C)(C(=O)OC)CC[C@@H]1O (some centres undefined),-5,-8,-6,5,/,/
COc1ccc(C=C2C(=O)OC(C)(C)OC2=O)cc1OC,4,3,-4,0,/,/
CCCCn1c(=O)[nH]c2nc3cc(N)ccc3nc2c1=O,1,8,2,25*,-12,0
CC(C)C1C(C#N)=C(N)SC(N)=C1C#N,-10,6,-14,14*,2,0
NS(=O)(=O)c1ccc(NC(=O)CSc2ncnc3ccccc23)cc1,-10,6,-6,14*,1,3
O=C1C(=O)c2ccccc2C(O)=C1c1ccccc1F,7,-8,-8,-2,/,/
O=C(O)c1cc(=O)c2ccccc2[nH]1,-4,2,1,14*,-6,-8
COc1ccccc1N(C)S(=O)(=O)c1ccc(C(=O)OCC(=O)NCC(F)(F)F)cc1,-5,-4,-4,14*,-2,-9
Nc1nc2c(ncn2[C@@H]2O[C@H](C(=O)NC3CCCCC3)[C@@H](O)[C@H]2O)c(=O)[nH]1,-17,2,1,1,/,/
O=C(Cn1cnc2c(nnn2-c2cccc(F)c2)c1=O)Nc1ccc2c(c1)OCCO2,1,-9,2,7,/,/
COc1cccc(C(=O)N[C@H](C(=O)N2CCC[C@H]2C(=O)NC2CCCC2)C2CCCCC2)c1,-6,-3,13,-7,/,/
CCN(CC)CCCNc1ccc2ncn3c4ccc(O)cc4c(=O)c1c23,-23,4,1,40*,13,-4
COC(=O)[C@]12C[C@H](CC(=O)NCC3CCCCC3)C(=O)N(Cc3ccccc3)C1=C[C@H](C(C)(C)C)O[C@@H]2C,-26,4,-2,12,/,/
O=S1(=O)CCOCC(CO)N1Cc1cccc(Br)c1 (centres undefined),/,-5,/,4,/,/
CNCCC1Sc2ccccc2Oc2ccccc21 (centres undefined),0,9,-2,14*,-1,-2
COC(=O)c1cc2c(c3c4cc(F)ccc4n(S(=O)(=O)c4ccc(C)cc4)c13)C(=O)N(Cc1ccc(C(F)(F)F)cc1)C2,-5,6,-2,6,/,/
COc1ccc(N=Nc2nc3ccc(Br)cc3n2C)cc1,2,6,-3,55*,2,0
Cc1cccc(N2C(=O)CN(Cc3cccs3)C2=S)c1,0,-1,-12,15*,1,1

# Assay outcomes as filed in PubChem BioAssay.
